In ChEMBL document CHEMBL1150584, “Antifungal stilbenoids from Stemona collinsae” (J Nat Prod, 2002):
Values after ≈ are worked out from the molar mass of the structure shown. Active and inactive are the calls of the source. The calls are words filed in the database; no cut-off is given here.

What was measured:
[1] = system: Cladosporium herbarum; experiment: Growth inhibition of Cladosporium herbarum VIAM MA1511 at 10 ug by bioautography test; assay type: functional, organism-based
[2] = system: Alternaria citri; experiment: Inhibition of germ tube formation in Alternaria citri VIAM MA1627 after 16 hrs by microdilution technique; assay type: functional, organism-based
Summary of the method: (§1)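 Stock (2 mg in 250 µL acetone plus 4.75 mL 4% malt extract, emulsified with 0.2% Tween 80) serially 2-fold microdiluted in 4% malt extract broth. Conidia were added at 10⁴ CFU/mL, then incubated 16 h at room temperature and stopped with lactophenol blue. Mycelial size was taken as pixel counts from images of 10 germinated conidia per well. Probit-log estimates covered 200–0.1 µg/mL. Controls were vehicle stock and benomyl.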

[3] = system: Fusarium avenaceum; experiment: Inhibition of germ tube formation in Fusarium avenaceum VIAM MA1512 after 16 hrs by microdilution technique; assay type: functional, organism-based; summary of the method: as §1
[4] = system: Pyricularia grisea; experiment: Inhibition of germ tube formation in Pyricularia grisea VIAM MA1628 after 16 hrs by microdilution technique; assay type: functional, organism-based
Summary of the method: (§2)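 Germ tube inhibition by 2-fold serial microdilution in 4% malt extract broth. Compound stock of 2 mg in 250 µL acetone plus 4.75 mL malt extract with 0.2% Tween 80; negative control was stock without compound. Spores added at 10⁴ CFU/mL, incubated 16 h at room temperature, stopped with lactophenol blue. Mycelial size taken as pixel counts from images of 10 germinated conidia per well. Probit-log estimates over 200–0.1 µg/mL; MIC = lowest concentration with no germination.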

[5] = system: Botrytis cinerea; experiment: Inhibition of germ tube formation in Botrytis cinerea VIAM MA2725 after 16 hrs by microdilution technique; assay type: functional, organism-based; summary of the method: as §1
[6] = system: Botrytis cinerea; experiment: Inhibition of germ tube formation in Botrytis cinerea VIAM MA2725 at 0.4 to 200 ug/ml after 16 hrs by microdilution technique; assay type: functional; summary of the method: as §2
[7] = system: Cladosporium herbarum; experiment: Inhibition of germ tube formation in Cladosporium herbarum VIAM MA1511 after 16 hrs by microdilution technique; assay type: functional, organism-based; summary of the method: as §1
[8] = system: Cladosporium herbarum; experiment: Inhibition of germ tube formation in Cladosporium herbarum VIAM MA1511 at 0.4 to 200 ug/ml after 16 hrs by microdilution technique; assay type: functional; summary of the method: as §2
[9] = system: Fusarium avenaceum; experiment: Inhibition of germ tube formation in Fusarium avenaceum VIAM MA1512 at 1.6 to 200 ug/ml after 16 hrs by microdilution technique; assay type: functional; summary of the method: as §1
[10] = system: Botrytis cinerea; experiment: Inhibition of germ tube formation in Botrytis cinerea VIAM MA2725 at 1.6 to 200 ug/ml after 16 hrs by microdilution technique; assay type: functional; summary of the method: as §1

## COc1cc(O)c(C)c(-c2cc3c(O)cccc3o2)c1
[1]
  Activity: Active

## COc1cc(O)c(C)c(CCc2cccc(O)c2OC)c1
[1]
  Activity: Active

## COc1cc(O)cc(CCc2cccc(O)c2OC)c1
[1]
  Activity: Active

## Cc1c(O)cc(/C=C/c2ccccc2)cc1O
[1]
  Activity: Active

## Cc1c(O)cc(CCc2ccccc2O)cc1O
[1]
  Activity: Active

## Oc1cc(O)cc(-c2cc3ccccc3o2)c1
[1]
  Activity: Active

## Oc1cc(O)cc(/C=C/c2ccccc2)c1
[1]
  Activity: Active

## CCCCNC(=O)n1c(NC(=O)OC)nc2ccccc21 [BENOMYL]
[2]
  EC50: > 200 µg/mL
  EC90: > 200 µg/mL
  MIC: > 200 µg/mL
[3]
  EC50: 0.02 µg/mL (≈ 0.0689 µM)
  EC90: > 200 µg/mL
  MIC: 100 µg/mL (≈ 344 µM)
[4]
  EC90: 84 µg/mL (≈ 289 µM)
  MIC: 200 µg/mL (≈ 689 µM)
[5]
  MIC: > 200 µg/mL
[6]
  inhibition (INH): 85%
[7]
  MIC: > 200 µg/mL
[8]
  inhibition (INH): 85%

## COc1cc(O)cc(-c2cc3c(O)cccc3o2)c1 [STEMOFURAN B]
[1]
  Activity: Active
[2]
  EC50: 5 µg/mL (≈ 19.5 µM)
  EC90: 128 µg/mL (≈ 499 µM)
  MIC: 200 µg/mL (≈ 780 µM)
[3]
  EC50: 10 µg/mL (≈ 39 µM)
  EC90: > 200 µg/mL
  MIC: > 200 µg/mL
[4]
  EC50: 1.4 µg/mL (≈ 5.46 µM)
  EC90: 52 µg/mL (≈ 203 µM)
  MIC: 50 µg/mL (≈ 195 µM)
[5]
  EC50: 8 µg/mL (≈ 31.2 µM)
  EC90: > 200 µg/mL
  MIC: > 200 µg/mL
[7]
  EC50: 183 µg/mL (≈ 714 µM)
  EC90: > 200 µg/mL
  MIC: > 200 µg/mL

## Cc1c(O)cc(-c2cc3ccccc3o2)cc1O [STEMOFURAN C]
[1]
  Activity: Active
[2]
  EC50: 7 µg/mL (≈ 29.1 µM)
  EC90: 528 µg/mL (≈ 2200 µM)
  MIC: > 200 µg/mL
[3]
  EC50: 21 µg/mL (≈ 87.4 µM)
  EC90: > 200 µg/mL
  MIC: > 200 µg/mL
[4]
  EC50: 3.2 µg/mL (≈ 13.3 µM)
  EC90: 30 µg/mL (≈ 125 µM)
  MIC: 50 µg/mL (≈ 208 µM)
[5]
  EC50: 29 µg/mL (≈ 121 µM)
  EC90: > 200 µg/mL
  MIC: > 200 µg/mL
[7]
  EC50: 8 µg/mL (≈ 33.3 µM)
  EC90: > 200 µg/mL
  MIC: > 200 µg/mL

## COc1cc(-c2cc3c(O)cccc3o2)c(C)c(O)c1C [STEMOFURAN E]
[1]
  Activity: Active
[2]
  EC50: 5 µg/mL (≈ 17.6 µM)
  EC90: > 200 µg/mL
  MIC: > 200 µg/mL
[3]
  EC50: 18 µg/mL (≈ 63.3 µM)
  EC90: > 200 µg/mL
  MIC: > 200 µg/mL
[5]
  EC50: 26 µg/mL (≈ 91.4 µM)
  EC90: > 200 µg/mL
  MIC: > 200 µg/mL
[7]
  EC50: 0.8 µg/mL (≈ 2.81 µM)
  EC90: > 200 µg/mL
  MIC: > 200 µg/mL

## COc1c(C)c(O)c(C)c(-c2cc3c(O)cccc3o2)c1C [STEMOFURAN F]
[1]
  Activity: Active
[2]
  EC50: 10 µg/mL (≈ 33.5 µM)
  EC90: > 200 µg/mL
  MIC: > 200 µg/mL
[3]
  MIC: > 200 µg/mL
[9]
  inhibition (INH): 30%
[5]
  MIC: > 200 µg/mL
[10]
  inhibition (INH): 30%
[7]
  EC50: 79 µg/mL (≈ 265 µM)
  EC90: > 200 µg/mL
  MIC: > 200 µg/mL

## COc1cc(-c2cc3c(O)c(C)ccc3o2)c(C)c(O)c1C [STEMOFURAN G]
[2]
  EC50: 14 µg/mL (≈ 46.9 µM)
  EC90: > 200 µg/mL
  MIC: > 200 µg/mL
[3]
  MIC: > 200 µg/mL
[9]
  inhibition (INH): 30%
[5]
  MIC: > 200 µg/mL
[10]
  inhibition (INH): 30%
[7]
  EC50: > 200 µg/mL
  EC90: > 200 µg/mL
  MIC: > 200 µg/mL

## COc1cc(-c2cc3c(O)cccc3o2)c(C)c(OC)c1C [STEMOFURAN J]
[2]
  EC50: 50 µg/mL (≈ 168 µM)
  EC90: > 200 µg/mL
  MIC: > 200 µg/mL
[3]
  EC50: 32 µg/mL (≈ 107 µM)
  EC90: > 200 µg/mL
  MIC: > 200 µg/mL
[4]
  EC50: 0.9 µg/mL (≈ 3.02 µM)
  EC90: 8.5 µg/mL (≈ 28.5 µM)
  MIC: 25 µg/mL (≈ 83.8 µM)
[5]
  EC50: 50 µg/mL (≈ 168 µM)
  EC90: > 200 µg/mL
  MIC: > 200 µg/mL
[7]
  EC50: 34 µg/mL (≈ 114 µM)
  EC90: > 200 µg/mL
  MIC: > 200 µg/mL

## COc1ccccc1CCc1cc(O)cc(O)c1 [STILBOSTEMIN A]
[1]
  Activity: Active
[2]
  EC50: 70 µg/mL (≈ 287 µM)
  EC90: > 200 µg/mL
  MIC: > 200 µg/mL
[3]
  EC50: > 200 µg/mL
  EC90: > 200 µg/mL
  MIC: > 200 µg/mL
[4]
  EC50: 46 µg/mL (≈ 188 µM)
  EC90: > 200 µg/mL
  MIC: > 200 µg/mL
[5]
  MIC: > 200 µg/mL
[10]
  inhibition (INH): 30%
[7]
  EC50: > 200 µg/mL
  EC90: > 200 µg/mL
  MIC: > 200 µg/mL

## Cc1c(O)cc(CCc2ccccc2)cc1O [STILBOSTEMIN B]
[1]
  Activity: Active
[2]
  EC50: 5 µg/mL (≈ 21.9 µM)
  EC90: > 200 µg/mL
  MIC: 200 µg/mL (≈ 876 µM)
[3]
  EC50: 16 µg/mL (≈ 70.1 µM)
  EC90: > 200 µg/mL
  MIC: > 200 µg/mL
[4]
  EC50: 3 µg/mL (≈ 13.1 µM)
  EC90: 371 µg/mL (≈ 1630 µM)
  MIC: 100 µg/mL (≈ 438 µM)
[5]
  EC50: 10 µg/mL (≈ 43.8 µM)
  EC90: > 200 µg/mL
  MIC: > 200 µg/mL
[7]
  EC50: 15 µg/mL (≈ 65.7 µM)
  EC90: > 200 µg/mL
  MIC: > 200 µg/mL

## COc1ccccc1CCc1cc(O)c(C)c(O)c1 [STILBOSTEMIN D]
[1]
  Activity: Active
[2]
  EC50: 19 µg/mL (≈ 73.6 µM)
  EC90: > 200 µg/mL
  MIC: > 200 µg/mL
[3]
  EC50: 57 µg/mL (≈ 221 µM)
  EC90: > 200 µg/mL
  MIC: > 200 µg/mL
[4]
  EC50: 3 µg/mL (≈ 11.6 µM)
  EC90: 152 µg/mL (≈ 588 µM)
  MIC: 100 µg/mL (≈ 387 µM)
[5]
  EC50: 11 µg/mL (≈ 42.6 µM)
  EC90: > 200 µg/mL
  MIC: > 200 µg/mL
[7]
  EC50: 17 µg/mL (≈ 65.8 µM)
  EC90: > 200 µg/mL
  MIC: > 200 µg/mL
